In brackets after ≈: the same amount, converted by molar mass.
system: Bacillus subtilis; assay: Antibacterial activity against Bacillus subtilis ATCC 6633 after 18 hrs by microdilution assay; assay type: functional; conditions: ATCC 6633, 18 h
Outline: (§1)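 Broth microdilution in Mueller Hinton broth, inoculum 5 × 10^5–10^6 cfu/mL final, compounds dissolved in DMSO (at most 1% in the solution), 37 °C for 18 h aerobically. Blank controls received DMSO alone; magnolol served as positive control.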

Row | MIC | Compound
1 | 12.5 µg/mL (≈ 25.1 µM) | C=C(C)[C@@H]1CCC(=C)[C@H](CC[C@H]2C(C)=CC[C@@H](C(=C)C)[C@]2(C)CCC(=O)O)[C@@]1(C)CCC(=O)OCC
2 | 3.12 µg/mL (≈ 6.21 µM) | C=C(C)[C@@H]1CC=C(C)[C@H](CC[C@H]2C(=C)CC[C@@H](C(C)(C)O)[C@]2(C)CCC(=O)OC)[C@@]1(C)CCC(=O)O [LAMESTICUMIN A]
3 | 12.5 µg/mL (≈ 27.2 µM) | CC1=CC[C@H]2C(C)(C)C(=O)CC[C@]2(C)[C@H]1CC/C=C(\C)CC/C=C(\C)CC[C@@H](O)C(C)(C)O [LAMESTICUMIN F]
4 | 12.5 µg/mL (≈ 46.9 µM) | C=CCc1ccc(O)c(-c2cc(CC=C)ccc2O)c1 [MAGNOLOL]
5 | 3.12 µg/mL (≈ 6.86 µM) | C=C1CC[C@H]2C(C)(C)[C@@H](O)CC[C@]2(C)[C@H]1CCC1=C(C)C(=O)C[C@H]2C(C)(C)C(=O)CC[C@]12C [LAMESTICUMIN C]

system: Shigella flexneri; assay: Antibacterial activity against Shigella flexneri ATCC 12022 after 18 hrs by microdilution assay; assay type: functional; conditions: ATCC 12022, 18 h; outline: as §1

Row | MIC | Compound
6 | > 50 µg/mL | C=C(C)[C@@H]1CCC(=C)[C@H](CC[C@H]2C(C)=CC[C@@H](C(=C)C)[C@]2(C)CCC(=O)O)[C@@]1(C)CCC(=O)OCC
7 | > 50 µg/mL | C=C(C)[C@@H]1CC=C(C)[C@H](CC[C@H]2C(=C)CC[C@@H](C(C)(C)O)[C@]2(C)CCC(=O)OC)[C@@]1(C)CCC(=O)O [LAMESTICUMIN A]
8 | > 50 µg/mL | CC1=CC[C@H]2C(C)(C)C(=O)CC[C@]2(C)[C@H]1CC/C=C(\C)CC/C=C(\C)CC[C@@H](O)C(C)(C)O [LAMESTICUMIN F]
9 | > 50 µg/mL | C=CCc1ccc(O)c(-c2cc(CC=C)ccc2O)c1 [MAGNOLOL]
10 | > 50 µg/mL | C=C1CC[C@H]2C(C)(C)[C@@H](O)CC[C@]2(C)[C@H]1CCC1=C(C)C(=O)C[C@H]2C(C)(C)C(=O)CC[C@]12C [LAMESTICUMIN C]

system: Escherichia coli; assay: Antibacterial activity against Escherichia coli ATCC 25922 after 18 hrs by microdilution assay; assay type: functional; conditions: ATCC 25922, 18 h; outline: as §1

Row | MIC | Compound
11 | > 50 µg/mL | C=C(C)[C@@H]1CCC(=C)[C@H](CC[C@H]2C(C)=CC[C@@H](C(=C)C)[C@]2(C)CCC(=O)O)[C@@]1(C)CCC(=O)OCC
12 | > 50 µg/mL | C=C(C)[C@@H]1CC=C(C)[C@H](CC[C@H]2C(=C)CC[C@@H](C(C)(C)O)[C@]2(C)CCC(=O)OC)[C@@]1(C)CCC(=O)O [LAMESTICUMIN A]
13 | > 50 µg/mL | CC1=CC[C@H]2C(C)(C)C(=O)CC[C@]2(C)[C@H]1CC/C=C(\C)CC/C=C(\C)CC[C@@H](O)C(C)(C)O [LAMESTICUMIN F]
14 | > 50 µg/mL | C=CCc1ccc(O)c(-c2cc(CC=C)ccc2O)c1 [MAGNOLOL]
15 | > 50 µg/mL | C=C1CC[C@H]2C(C)(C)[C@@H](O)CC[C@]2(C)[C@H]1CCC1=C(C)C(=O)C[C@H]2C(C)(C)C(=O)CC[C@]12C [LAMESTICUMIN C]

system: Staphylococcus aureus; assay: Antibacterial activity against Micrococcus pyogenes clinical isolate after 18 hrs by microdilution assay; assay type: functional; conditions: not given; outline: as §1

Row | MIC | Compound
16 | 12.5 µg/mL (≈ 25.1 µM) | C=C(C)[C@@H]1CCC(=C)[C@H](CC[C@H]2C(C)=CC[C@@H](C(=C)C)[C@]2(C)CCC(=O)O)[C@@]1(C)CCC(=O)OCC
17 | 3.12 µg/mL (≈ 6.21 µM) | C=C(C)[C@@H]1CC=C(C)[C@H](CC[C@H]2C(=C)CC[C@@H](C(C)(C)O)[C@]2(C)CCC(=O)OC)[C@@]1(C)CCC(=O)O [LAMESTICUMIN A]
18 | > 50 µg/mL | CC1=CC[C@H]2C(C)(C)C(=O)CC[C@]2(C)[C@H]1CC/C=C(\C)CC/C=C(\C)CC[C@@H](O)C(C)(C)O [LAMESTICUMIN F]
19 | 25 µg/mL (≈ 93.9 µM) | C=CCc1ccc(O)c(-c2cc(CC=C)ccc2O)c1 [MAGNOLOL]
20 | 3.12 µg/mL (≈ 6.86 µM) | C=C1CC[C@H]2C(C)(C)[C@@H](O)CC[C@]2(C)[C@H]1CCC1=C(C)C(=O)C[C@H]2C(C)(C)C(=O)CC[C@]12C [LAMESTICUMIN C]

system: Pseudomonas aeruginosa; assay: Antibacterial activity against Pseudomonas aeruginosa ATCC 14502 after 18 hrs by microdilution assay; assay type: functional; conditions: ATCC 14502, 18 h; outline: as §1

Row | MIC | Compound
21 | > 50 µg/mL | C=C(C)[C@@H]1CCC(=C)[C@H](CC[C@H]2C(C)=CC[C@@H](C(=C)C)[C@]2(C)CCC(=O)O)[C@@]1(C)CCC(=O)OCC
22 | > 50 µg/mL | C=C(C)[C@@H]1CC=C(C)[C@H](CC[C@H]2C(=C)CC[C@@H](C(C)(C)O)[C@]2(C)CCC(=O)OC)[C@@]1(C)CCC(=O)O [LAMESTICUMIN A]
23 | > 50 µg/mL | CC1=CC[C@H]2C(C)(C)C(=O)CC[C@]2(C)[C@H]1CC/C=C(\C)CC/C=C(\C)CC[C@@H](O)C(C)(C)O [LAMESTICUMIN F]
24 | > 50 µg/mL | C=CCc1ccc(O)c(-c2cc(CC=C)ccc2O)c1 [MAGNOLOL]
25 | > 50 µg/mL | C=C1CC[C@H]2C(C)(C)[C@@H](O)CC[C@]2(C)[C@H]1CCC1=C(C)C(=O)C[C@H]2C(C)(C)C(=O)CC[C@]12C [LAMESTICUMIN C]

system: Bacillus cereus; assay: Antibacterial activity against Bacillus cereus clinical isolate after 18 hrs by microdilution assay; assay type: functional; conditions: not given; outline: as §1

Row | MIC | Compound
26 | 3.12 µg/mL (≈ 6.26 µM) | C=C(C)[C@@H]1CCC(=C)[C@H](CC[C@H]2C(C)=CC[C@@H](C(=C)C)[C@]2(C)CCC(=O)O)[C@@]1(C)CCC(=O)OCC
27 | 3.12 µg/mL (≈ 6.21 µM) | C=C(C)[C@@H]1CC=C(C)[C@H](CC[C@H]2C(=C)CC[C@@H](C(C)(C)O)[C@]2(C)CCC(=O)OC)[C@@]1(C)CCC(=O)O [LAMESTICUMIN A]
28 | 3.12 µg/mL (≈ 6.8 µM) | CC1=CC[C@H]2C(C)(C)C(=O)CC[C@]2(C)[C@H]1CC/C=C(\C)CC/C=C(\C)CC[C@@H](O)C(C)(C)O [LAMESTICUMIN F]
29 | 12.5 µg/mL (≈ 46.9 µM) | C=CCc1ccc(O)c(-c2cc(CC=C)ccc2O)c1 [MAGNOLOL]
30 | 3.12 µg/mL (≈ 6.86 µM) | C=C1CC[C@H]2C(C)(C)[C@@H](O)CC[C@]2(C)[C@H]1CCC1=C(C)C(=O)C[C@H]2C(C)(C)C(=O)CC[C@]12C [LAMESTICUMIN C]

system: Staphylococcus aureus; assay: Antibacterial activity against Staphylococcus aureus ATCC 25923 after 18 hrs by microdilution assay; assay type: functional; conditions: ATCC 25923, 18 h; outline: as §1

Row | MIC | Compound
31 | 50 µg/mL (≈ 100 µM) | C=C(C)[C@@H]1CCC(=C)[C@H](CC[C@H]2C(C)=CC[C@@H](C(=C)C)[C@]2(C)CCC(=O)O)[C@@]1(C)CCC(=O)OCC
32 | 6.25 µg/mL (≈ 12.4 µM) | C=C(C)[C@@H]1CC=C(C)[C@H](CC[C@H]2C(=C)CC[C@@H](C(C)(C)O)[C@]2(C)CCC(=O)OC)[C@@]1(C)CCC(=O)O [LAMESTICUMIN A]
33 | > 50 µg/mL | CC1=CC[C@H]2C(C)(C)C(=O)CC[C@]2(C)[C@H]1CC/C=C(\C)CC/C=C(\C)CC[C@@H](O)C(C)(C)O [LAMESTICUMIN F]
34 | 25 µg/mL (≈ 93.9 µM) | C=CCc1ccc(O)c(-c2cc(CC=C)ccc2O)c1 [MAGNOLOL]
35 | 6.25 µg/mL (≈ 13.7 µM) | C=C1CC[C@H]2C(C)(C)[C@@H](O)CC[C@]2(C)[C@H]1CCC1=C(C)C(=O)C[C@H]2C(C)(C)C(=O)CC[C@]12C [LAMESTICUMIN C]

system: Serratia marcescens; assay: Antibacterial activity against Serratia marcescens ATCC 25419 after 18 hrs by microdilution assay; assay type: functional; conditions: ATCC 25419, 18 h; outline: as §1

Row | MIC | Compound
36 | > 50 µg/mL | C=C(C)[C@@H]1CCC(=C)[C@H](CC[C@H]2C(C)=CC[C@@H](C(=C)C)[C@]2(C)CCC(=O)O)[C@@]1(C)CCC(=O)OCC
37 | > 50 µg/mL | C=C(C)[C@@H]1CC=C(C)[C@H](CC[C@H]2C(=C)CC[C@@H](C(C)(C)O)[C@]2(C)CCC(=O)OC)[C@@]1(C)CCC(=O)O [LAMESTICUMIN A]
38 | > 50 µg/mL | CC1=CC[C@H]2C(C)(C)C(=O)CC[C@]2(C)[C@H]1CC/C=C(\C)CC/C=C(\C)CC[C@@H](O)C(C)(C)O [LAMESTICUMIN F]
39 | > 50 µg/mL | C=CCc1ccc(O)c(-c2cc(CC=C)ccc2O)c1 [MAGNOLOL]
40 | > 50 µg/mL | C=C1CC[C@H]2C(C)(C)[C@@H](O)CC[C@]2(C)[C@H]1CCC1=C(C)C(=O)C[C@H]2C(C)(C)C(=O)CC[C@]12C [LAMESTICUMIN C]

system: Staphylococcus epidermidis; assay: Antibacterial activity against Staphylococcus epidermidis ATCC 12228 after 18 hrs by microdilution assay; assay type: functional; conditions: ATCC 12228, 18 h; outline: as §1

Row | MIC | Compound
41 | 12.5 µg/mL (≈ 25.1 µM) | C=C(C)[C@@H]1CCC(=C)[C@H](CC[C@H]2C(C)=CC[C@@H](C(=C)C)[C@]2(C)CCC(=O)O)[C@@]1(C)CCC(=O)OCC
42 | 12.5 µg/mL (≈ 24.9 µM) | C=C(C)[C@@H]1CC=C(C)[C@H](CC[C@H]2C(=C)CC[C@@H](C(C)(C)O)[C@]2(C)CCC(=O)OC)[C@@]1(C)CCC(=O)O [LAMESTICUMIN A]
43 | > 50 µg/mL | CC1=CC[C@H]2C(C)(C)C(=O)CC[C@]2(C)[C@H]1CC/C=C(\C)CC/C=C(\C)CC[C@@H](O)C(C)(C)O [LAMESTICUMIN F]
44 | 12.5 µg/mL (≈ 46.9 µM) | C=CCc1ccc(O)c(-c2cc(CC=C)ccc2O)c1 [MAGNOLOL]
45 | 12.5 µg/mL (≈ 27.5 µM) | C=C1CC[C@H]2C(C)(C)[C@@H](O)CC[C@]2(C)[C@H]1CCC1=C(C)C(=O)C[C@H]2C(C)(C)C(=O)CC[C@]12C [LAMESTICUMIN C]

system: Alcaligenes faecalis; assay: Antibacterial activity against Alcaligenes faecalis ATCC 8750 after 18 hrs by microdilution assay; assay type: functional; conditions: ATCC 8750, 18 h; outline: as §1

Row | MIC | Compound
46 | > 50 µg/mL | C=C(C)[C@@H]1CCC(=C)[C@H](CC[C@H]2C(C)=CC[C@@H](C(=C)C)[C@]2(C)CCC(=O)O)[C@@]1(C)CCC(=O)OCC
47 | > 50 µg/mL | C=C(C)[C@@H]1CC=C(C)[C@H](CC[C@H]2C(=C)CC[C@@H](C(C)(C)O)[C@]2(C)CCC(=O)OC)[C@@]1(C)CCC(=O)O [LAMESTICUMIN A]
48 | > 50 µg/mL | CC1=CC[C@H]2C(C)(C)C(=O)CC[C@]2(C)[C@H]1CC/C=C(\C)CC/C=C(\C)CC[C@@H](O)C(C)(C)O [LAMESTICUMIN F]
49 | > 50 µg/mL | C=CCc1ccc(O)c(-c2cc(CC=C)ccc2O)c1 [MAGNOLOL]
50 | > 50 µg/mL | C=C1CC[C@H]2C(C)(C)[C@@H](O)CC[C@]2(C)[C@H]1CCC1=C(C)C(=O)C[C@H]2C(C)(C)C(=O)CC[C@]12C [LAMESTICUMIN C]

system: Micrococcus luteus; assay: Antibacterial activity against Micrococcus luteus ATCC 9341 after 18 hrs by microdilution assay; assay type: functional; conditions: ATCC 9341, 18 h; outline: as §1

Row | MIC | Compound
51 | > 50 µg/mL | C=C(C)[C@@H]1CCC(=C)[C@H](CC[C@H]2C(C)=CC[C@@H](C(=C)C)[C@]2(C)CCC(=O)O)[C@@]1(C)CCC(=O)OCC
52 | 6.25 µg/mL (≈ 12.4 µM) | C=C(C)[C@@H]1CC=C(C)[C@H](CC[C@H]2C(=C)CC[C@@H](C(C)(C)O)[C@]2(C)CCC(=O)OC)[C@@]1(C)CCC(=O)O [LAMESTICUMIN A]
53 | > 50 µg/mL | CC1=CC[C@H]2C(C)(C)C(=O)CC[C@]2(C)[C@H]1CC/C=C(\C)CC/C=C(\C)CC[C@@H](O)C(C)(C)O [LAMESTICUMIN F]
54 | 12.5 µg/mL (≈ 46.9 µM) | C=CCc1ccc(O)c(-c2cc(CC=C)ccc2O)c1 [MAGNOLOL]
55 | 6.25 µg/mL (≈ 13.7 µM) | C=C1CC[C@H]2C(C)(C)[C@@H](O)CC[C@]2(C)[C@H]1CCC1=C(C)C(=O)C[C@H]2C(C)(C)C(=O)CC[C@]12C [LAMESTICUMIN C]
